The source made the active and inactive calls. No cut-off for these calls is given here.
Legend:
L1210 [1] = assay: Antileukemic activity against mouse L1210 cells allografted in BDF1 mouse assessed as increase in life span of host at 52.1 umol/kg, ip relative to control; type: functional
Outline: (§1)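 BDF1 mice, 5 weeks old, were inoculated ip with 5×10^5 L1210 cells; test groups had 4 males and 4 females, controls 5 males and 5 females. A single ip dose was given on the day after inoculation, as a suspension in vehicle for the insoluble compounds. Read-out was increase in life span over controls, with survivors past 30 days counted as 30 days.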

L1210 [2] = assay: Antileukemic activity against mouse L1210 cells allografted in BDF1 mouse assessed as host survival at 20.8 umol/kg, ip after 30 days; type: functional, organism-based
Outline: (§2)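 BDF1 mice, 5 weeks old, were inoculated ip with 5×10^5 L1210 cells in 0.1 ml saline. Test groups were 4 male and 4 female mice; controls were 5 male and 5 female. Insoluble compounds were suspended in vehicle. Dosing was ip, either once on the day after inoculation or daily for 5 days. Read-out was increase in life span over controls. Mice alive beyond 30 days were counted as 30 days and scored as survivors.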

L1210 [3] = assay: Antileukemic activity against mouse L1210 cells allografted in BDF1 mouse assessed as increase in life span of host at 20.8 umol/kg, ip relative to control; type: functional; outline: as §1
Mus musculus = species on record: Mus musculus; assay: Toxicity in mouse L1210 cells allografted BDF1 mouse; type: organism-based
[4] = Solubility of the compound; type: physicochemical
L1210 [5] = assay: Antileukemic activity against mouse L1210 cells allografted in BDF1 mouse assessed as host survival at 61 umol/kg, ip after 30 days; type: functional, organism-based; outline: as §2
L1210 [6] = assay: Antileukemic activity against mouse L1210 cells allografted in BDF1 mouse assessed as increase in life span of host at 45.7 umol/kg, ip relative to control; type: functional; outline: as §1
L1210 [7] = assay: Antileukemic activity against mouse L1210 cells allografted in BDF1 mouse assessed as increase in life span of host at 61 umol/kg, ip relative to control; type: functional; outline: as §1
L1210 [8] = assay: Antileukemic activity against mouse L1210 cells allografted in BDF1 mouse assessed as host survival at 45.7 umol/kg, ip after 30 days; type: functional, organism-based; outline: as §2
L1210 [9] = assay: Antileukemic activity against mouse L1210 cells allografted in BDF1 mouse assessed as increase in life span of host at 24.4 umol/kg, ip relative to control; type: functional; outline: as §1
L1210 [10] = assay: Antileukemic activity against mouse L1210 cells allografted in BDF1 mouse assessed as increase in life span of host at 5.56 umol/kg, po qd for 4 days relative to control; type: functional; settings: 96 h
L1210 [11] = assay: Antileukemic activity against mouse L1210 cells allografted in BDF1 mouse assessed as increase in life span of host at 69.4 umol/kg, ip relative to control; type: functional; outline: as §1
L1210 [12] = assay: Antileukemic activity against mouse L1210 cells allografted in BDF1 mouse assessed as increase in life span of host at 5.56 umol/kg, ip relative to control; type: functional; outline: as §1
L1210 [13] = assay: Antileukemic activity against mouse L1210 cells allografted in BDF1 mouse assessed as increase in life span of host at 27.8 umol/kg, ip qd for 5 days relative to control; type: functional; settings: 120 h
Outline: (§3)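 BDF1 mice, 5 weeks old, were inoculated ip with 5×10^5 L1210 cells; test groups had 4 males and 4 females, controls 5 males and 5 females. Dosing was ip, five times over the 5 days after inoculation, as a suspension in vehicle for the insoluble compounds. Read-out was increase in life span over controls.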

L1210 [14] = assay: Antileukemic activity against mouse L1210 cells allografted in BDF1 mouse assessed as increase in life span of host at 27.8 umol/kg, sc qd for 5 days relative to control; type: functional; settings: 120 h
L1210 [15] = assay: Antileukemic activity against mouse L1210 cells allografted in BDF1 mouse assessed as increase in life span of host at 5.21 umol/kg, ip relative to control; type: functional; outline: as §1
L1210 [16] = assay: Antileukemic activity against mouse L1210 cells allografted in BDF1 mouse assessed as increase in life span of host at 5.56 umol/kg, ip qd for 5 days relative to control; type: functional; settings: 120 h; outline: as §3
L1210 [17] = assay: Antileukemic activity against mouse L1210 cells allografted in BDF1 mouse assessed as increase in life span of host at 13.8 umol/kg, sc qd for 5 days relative to control; type: functional; settings: 120 h
L1210 [18] = assay: Antileukemic activity against mouse L1210 cells allografted in BDF1 mouse assessed as increase in life span of host at 27.8 umol/kg, ip relative to control; type: functional; outline: as §1
L1210 [19] = assay: Antileukemic activity against mouse L1210 cells allografted in BDF1 mouse assessed as increase in life span of host at 5.56 umol/kg, sc qd for 5 days relative to control; type: functional; settings: 120 h
L1210 [20] = assay: Antileukemic activity against mouse L1210 cells allografted in BDF1 mouse assessed as increase in life span of host at 1.11 umol/kg, sc qd for 5 days relative to control; type: functional; settings: 120 h
L1210 [21] = assay: Antileukemic activity against mouse L1210 cells allografted in BDF1 mouse assessed as increase in life span of host at 27.8 umol/kg, po qd for 4 days relative to control; type: functional; settings: 96 h
L1210 [22] = assay: Antileukemic activity against mouse L1210 cells allografted in BDF1 mouse assessed as increase in life span of host at 13.8 umol/kg, ip qd for 5 days relative to control; type: functional; settings: 120 h; outline: as §2
L1210 [23] = assay: Antileukemic activity against mouse L1210 cells allografted in BDF1 mouse assessed as increase in life span of host at 13.8 umol/kg, po qd for 4 days relative to control; type: functional; settings: 96 h
L1210 [24] = assay: Antileukemic activity against mouse L1210 cells allografted in BDF1 mouse assessed as increase in life span of host at 1.11 umol/kg, ip qd for 5 days relative to control; type: functional; settings: 120 h; outline: as §2
L1210 [25] = assay: Antileukemic activity against mouse L1210 cells allografted in BDF1 mouse assessed as increase in life span of host at 139 umol/kg, ip relative to control; type: functional; outline: as §2
L1210 [26] = assay: Antileukemic activity against mouse L1210 cells allografted in BDF1 mouse assessed as increase in life span of host at 278 umol/kg, ip relative to control; type: functional; outline: as §1
L1210 [27] = assay: Antileukemic activity against mouse L1210 cells allografted in BDF1 mouse assessed as increase in life span of host at 25 umol/kg, sc qd for 5 days relative to control; type: functional; settings: 120 h
L1210 [28] = assay: Antileukemic activity against mouse L1210 cells allografted in BDF1 mouse assessed as increase in life span of host at 1 umol/kg, ip qd for 5 days relative to control; type: functional; settings: 120 h; outline: as §2
L1210 [29] = assay: Antileukemic activity against mouse L1210 cells allografted in BDF1 mouse assessed as increase in life span of host at 25 umol/kg, po qd for 4 days relative to control; type: functional; settings: 96 h
L1210 [30] = assay: Antileukemic activity against mouse L1210 cells allografted in BDF1 mouse assessed as increase in life span of host at 1 umol/kg, sc qd for 5 days relative to control; type: functional; settings: 120 h
L1210 [31] = assay: Antileukemic activity against mouse L1210 cells allografted in BDF1 mouse assessed as increase in life span of host at 12.5 umol/kg, po qd for 5 days relative to control; type: functional; settings: 120 h
L1210 [32] = assay: Antileukemic activity against mouse L1210 cells allografted in BDF1 mouse assessed as increase in life span of host at 12.5 umol/kg, ip qd for 5 days relative to control; type: functional; settings: 120 h; outline: as §2
L1210 [33] = assay: Antileukemic activity against mouse L1210 cells allografted in BDF1 mouse assessed as increase in life span of host at 5 umol/kg, sc qd for 5 days relative to control; type: functional; settings: 120 h
L1210 [34] = assay: Antileukemic activity against mouse L1210 cells allografted in BDF1 mouse assessed as increase in life span of host at 5 umol/kg, ip qd for 5 days relative to control; type: functional; settings: 120 h; outline: as §3
L1210 [35] = assay: Antileukemic activity against mouse L1210 cells allografted in BDF1 mouse assessed as increase in life span of host at 25 umol/kg, ip qd for 5 days relative to control; type: functional; settings: 120 h; outline: as §3
L1210 [36] = assay: Antileukemic activity against mouse L1210 cells allografted in BDF1 mouse assessed as increase in life span of host at 5 umol/kg, po qd for 5 days relative to control; type: functional; settings: 120 h
L1210 [37] = assay: Antileukemic activity against mouse L1210 cells allografted in BDF1 mouse assessed as increase in life span of host at 4.17 umol/kg, ip relative to control; type: functional; outline: as §1
L1210 [38] = assay: Antileukemic activity against mouse L1210 cells allografted in BDF1 mouse assessed as host survival at 22.8 umol/kg, ip after 30 days; type: functional, organism-based; outline: as §2
L1210 [39] = assay: Antileukemic activity against mouse L1210 cells allografted in BDF1 mouse assessed as host survival at 4.17 umol/kg, ip after 30 days; type: functional, organism-based; outline: as §2
L1210 [40] = assay: Antileukemic activity against mouse L1210 cells allografted in BDF1 mouse assessed as host survival at 57.1 umol/kg, ip after 30 days; type: functional, organism-based; outline: as §2
L1210 [41] = assay: Antileukemic activity against mouse L1210 cells allografted in BDF1 mouse assessed as increase in life span of host at 22.8 umol/kg, ip relative to control; type: functional; outline: as §1
L1210 [42] = assay: Antileukemic activity against mouse L1210 cells allografted in BDF1 mouse assessed as increase in life span of host at 57.1 umol/kg, ip relative to control; type: functional; outline: as §1

Compound: CCOCc1c(C(O)(CC(=O)OCC)C(=O)OCC)cc2n(c1=O)Cc1cc3ccccc3nc1-2 (stereo not drawn)
- ILS at 52.1 µmol/kg (L1210 [1]): > 170%
- Activity (L1210 [2]): inactive
- ILS at 20.8 µmol/kg (L1210 [3]): 55%
- Activity (Mus musculus): Toxic
- solubility [4]: Insoluble

Compound: O=C1OCc2c(cc3n(c2=O)Cc2cc4ccccc4nc2-3)C1(O)Cc1ccccc1 (racemic)
- Activity (L1210 [5]): inactive
- ILS at 45.7 µmol/kg (L1210 [6]): 12%
- Activity (Mus musculus): Toxic
- ILS at 61 µmol/kg (L1210 [7]): -34%
- Activity (L1210 [8]): inactive
- ILS at 24.4 µmol/kg (L1210 [9]): > 171%
- solubility [4]: Insoluble

Compound: C=CCC1(O)C(=O)OCc2c1cc1n(c2=O)Cc2cc3ccccc3nc2-1 (racemic)
- ILS at 5.56 µmol/kg (L1210 [10]): 3%
- ILS at 69.4 µmol/kg (L1210 [11]): > 155%
- ILS at 5.56 µmol/kg (L1210 [12]): 16%
- ILS at 27.8 µmol/kg (L1210 [13]): -13%
- ILS at 27.8 µmol/kg (L1210 [14]): 51%
- ILS at 5.21 µmol/kg (L1210 [15]): -5%
- ILS at 5.56 µmol/kg (L1210 [16]): 42%
- ILS at 13.8 µmol/kg (L1210 [17]): 26%
- ILS at 27.8 µmol/kg (L1210 [18]): 84%
- Activity (Mus musculus): Toxic
- ILS at 5.56 µmol/kg (L1210 [19]): 4%
- ILS at 1.11 µmol/kg (L1210 [20]): -1%
- ILS at 27.8 µmol/kg (L1210 [21]): -1%
- ILS at 13.8 µmol/kg (L1210 [22]): > 105%
- ILS at 13.8 µmol/kg (L1210 [23]): -1%
- ILS at 1.11 µmol/kg (L1210 [24]): 14%
- ILS at 139 µmol/kg (L1210 [25]): > 60%
- ILS at 278 µmol/kg (L1210 [26]): -43%
- solubility [4]: Insoluble

Compound: C=CCC1(O)C(=O)OCc2c1cc1n(c2=O)Cc2cc3ccccc3nc2-1 (stereo not drawn)
- ILS at 25 µmol/kg (L1210 [27]): 72%
- ILS at 1 µmol/kg (L1210 [28]): -2%
- ILS at 25 µmol/kg (L1210 [29]): 21%
- ILS at 1 µmol/kg (L1210 [30]): -2%
- ILS at 12.5 µmol/kg (L1210 [31]): 40%
- ILS at 12.5 µmol/kg (L1210 [32]): 58%
- ILS at 5 µmol/kg (L1210 [33]): 9%
- ILS at 5 µmol/kg (L1210 [34]): 13%
- ILS at 25 µmol/kg (L1210 [35]): > 118%
- ILS at 5 µmol/kg (L1210 [36]): 12%

Compound: O=C(CC1(O)C(=O)OCc2c1cc1n(c2=O)Cc2cc3ccccc3nc2-1)c1ccccc1 (racemic)
- ILS at 4.17 µmol/kg (L1210 [37]): 26%
- Activity (L1210 [38]): inactive
- Activity (L1210 [39]): inactive
- Activity (L1210 [40]): inactive
- ILS at 22.8 µmol/kg (L1210 [41]): 10%
- ILS at 57.1 µmol/kg (L1210 [42]): 21%
- solubility [4]: Insoluble

From ChEMBL document CHEMBL3272061, “Experiments of synthesis of dl-camptothecin. 4. Synthesis and antileukemic activity of dl-camptothecin analogues” (J Med Chem, 1976)
